Measured values: ChEMBL document CHEMBL1157797, “The alternative medicine pawpaw and its acetogenin constituents suppress tumor angiogenesis via the HIF-1/VEGF pathway” (J Nat Prod, 2010)
The source made the active and inactive calls. The rule behind the calls is not given here.

Tests used:
PC-3 [1] = assay: Cytotoxicity against human PC3 cells assessed as suppression of cell proliferation under normoxic condition at 100 nM after 6 days relative to control; type: functional
DU-145 [2] = assay: Cytotoxicity against human DU145 cells assessed as suppression of cell proliferation under normoxic condition at 100 nM after 6 days relative to control; type: functional
T47D [3] = assay: Inhibition of ATP in human T47D cells under hypoxia for 16 hrs at 0.1 to 0.3 uM; type: functional, cell-based
[4] = target: T1, Hypoxia inducible factors; HIF-1-alpha, HIF-2-alpha (Homo sapiens, UniProt Q16665+Q99814); assay: Inhibition of chemical hypoxia-induced HIF1 activation in human T47D cells in presence of 1, 10-phenanthrolin by HRE3-TK-luc reporter assay; type: cell-based
[5] = target: T1, Hypoxia inducible factors; HIF-1-alpha, HIF-2-alpha; assay: Inhibition of hypoxia-induced HIF1 activation in human T47D cells in presence of 1% O2 by HRE3-TK-luc reporter assay; type: cell-based
Procedure, shortened: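 T47D cells carrying the pHRE3-TK-Luc reporter, made hypoxic at 1% O2. HIF-1 activation read as luciferase signal over a concentration range, giving IC50. Data are means ± SEM, n = 3.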

[6] = target: T1, Hypoxia inducible factors; HIF-1-alpha, HIF-2-alpha; assay: Inhibition of hypoxia-induced HIF1 activation in human PC3 cells by HRE3-TK-luc reporter assay; type: cell-based; conditions: PC-3, concentration not given here
Procedure, shortened: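 HIF-1 activation in PC-3 cells induced by hypoxia (1% O2) and read with the pHRE3-TK-Luc luciferase reporter. Concentration-response, IC50/EC50 derived. Data are means ± SEM, n = 3.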

T47D [7] = assay: Inhibition of hypoxia-induced GLUT1 mRNA expression in human T47D cells at 0.1 uM in presence of 1% O2 for 16 hrs by RT-PCR; type: functional
Procedure, shortened: (§1)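 T47D cells treated under hypoxia (1% O2, 16 h). GLUT-1 or VEGF mRNA measured by quantitative real-time RT-PCR and normalised to 18S rRNA. Reported relative to the normoxic control, mean ± SD, n = 3.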

T47D [8] = assay: Inhibition of hypoxia-induced VEGF mRNA expression in human T47D cells at 0.1 uM in presence of 1% O2 for 16 hrs by RT-PCR; type: functional; procedure, shortened: as §1
T47D [9] = assay: Inhibition of hypoxia-induced VEGF protein expression in human T47D cells at 0.03 to 0.1 uM in presence of 1% O2; type: functional, cell-based
Procedure, shortened: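 T47D cells exposed to hypoxia with test agent. Secreted VEGF protein in the conditioned medium measured by ELISA and normalised to cellular protein. Mean + SD, n = 3; p values compared with the hypoxia-induced sample.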

HUVEC [10] = assay: Inhibition of VEGF-induced angiogenesis in HUVEC cells at 0.1 uM by tube formation assay; type: functional, cell-based; conditions: Homo sapiens
T47D [11] = assay: Inhibition of normoxic human T47D cells at 0.1 uM by tube formation assay; type: functional, cell-based
Procedure, shortened: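 Conditioned media from T47D cells (normoxic, hypoxic, or hypoxic plus treatment) applied to HUVEC on Matrigel. Tube length and branching points quantified in three random fields, expressed as % of the normoxic-cell medium, mean ± SD.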

HUVEC [12] = assay: Cytotoxicity against HUVEC cells; type: cell-based; conditions: human
T47D [13] = assay: Inhibition of hypoxia-induced HIF1alpha protein accumulation in nucleus of human T47D cells by Western blot analysis; type: functional, cell-based
Procedure, shortened: (§2)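 T47D cells exposed to hypoxia (1% O2, 4 h) with or without treatment. Nuclear extracts prepared and probed for HIF-1α and HIF-1β by Western blot.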

T47D [14] = assay: Inhibition of hypoxia-induced HIF1beta protein accumulation in nucleus of human T47D cells by Western blot analysis; type: functional, cell-based; procedure, shortened: as §2
T47D [15] = assay: Inhibition of hypoxia-induced HIF1beta protein subcellular localization in human T47D cells at 0.3 uM by immunofluorescence based assay; type: functional, cell-based
T47D [16] = assay: Inhibition of mitochondrial respiratory chain complex 1 in human T47D cells assessed as decrease in oxygen consumption; type: functional, cell-based
Procedure, shortened: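 Oxygen consumption measured in T47D cells; mean ± SD of three independent experiments. For complex I, cells were permeabilised with digitonin (30 μM) and respiration started with malate plus pyruvate. Follow-up additions: succinate (complex II substrate), antimycin A, and TMPD/ascorbate to test complexes II–IV.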

T47D [17] = assay: Inhibition of mitochondrial respiratory chain complex 2 in human T47D cells assessed as decrease in oxygen consumption at 0.3 uM; type: functional, cell-based
Procedure, shortened: (§3)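 Oxygen consumption measured in T47D cells permeabilized with digitonin (30 μM). Complex I respiration started with malate plus pyruvate. Rotenone was added as complex I blocker, then succinate (complex II substrate). Antimycin A was added to block complex III, then TMPD plus ascorbate (complex IV substrates) to restart respiration. Sample added at 0.3 μM.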

T47D [18] = assay: Inhibition of mitochondrial respiratory chain complex 3 in human T47D cells assessed as decrease in oxygen consumption at 0.3 uM; type: functional, cell-based; procedure, shortened: as §3
T47D [19] = assay: Inhibition of mitochondrial respiratory chain complex 4 in human T47D cells assessed as decrease in oxygen consumption at 0.3 uM; type: functional, cell-based; procedure, shortened: as §3
T47D [20] = assay: Inhibition of mitochondrial respiratory chain complex in human T47D cells assessed as decrease in oxygen consumption in presence of antimycin A complex 3 inhibitor; type: functional, cell-based; procedure, shortened: as §3
T47D [21] = assay: Inhibition of mitochondrial respiratory chain complex in human T47D cells assessed as decrease in oxygen consumption in presence of TMPD and ascorbate complex 4 substrate; type: functional, cell-based; procedure, shortened: as §3
T47D [22] = assay: Inhibition of mitochondrial respiratory chain complex in human T47D cells assessed as decrease in oxygen consumption in presence of rotenone and succinate complex 1 substrate; type: functional, cell-based; procedure, shortened: as §3
T47D [23] = assay: Cytotoxicity against human T47D cells assessed as suppression of cell proliferation under normoxic condition after 48 hrs relative to control; type: functional, cell-based
Procedure, shortened: (§4)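 Four human tumour lines (T47D, MDA-MB-231, PC-3, DU-145) exposed to acetogenins (1 to 100 nM, half-log steps) or crude extract (0.01 to 1 μg/mL, half-log steps) for 48 h, either normoxic (95% air) or hypoxic (1% O2). Proliferation/viability expressed relative to untreated control. Final solvent below 0.5% (v/v).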

T47D [24] = assay: Cytotoxicity against human T47D cells assessed as suppression of cell proliferation under hypoxic condition after 48 hrs relative to control; type: functional, cell-based; procedure, shortened: as §4
MDA-MB-231 [25] = assay: Cytotoxicity against human MDA-MB-231 cells assessed as suppression of cell proliferation under normoxic condition after 48 hrs relative to control; type: functional, cell-based; procedure, shortened: as §4
MDA-MB-231 [26] = assay: Cytotoxicity against human MDA-MB-231 cells assessed as suppression of cell proliferation under hypoxic condition after 48 hrs relative to control; type: functional, cell-based; procedure, shortened: as §4
PC-3 [27] = assay: Cytotoxicity against human PC3 cells assessed as suppression of cell proliferation under normoxic condition after 48 hrs relative to control; type: functional, cell-based; procedure, shortened: as §4
PC-3 [28] = assay: Cytotoxicity against human PC3 cells assessed as suppression of cell proliferation under hypoxic condition after 48 hrs relative to control; type: functional, cell-based; procedure, shortened: as §4
DU-145 [29] = assay: Cytotoxicity against human DU145 cells assessed as suppression of cell proliferation under normoxic condition after 48 hrs relative to control; type: functional, cell-based; procedure, shortened: as §4
DU-145 [30] = assay: Cytotoxicity against human DU145 cells assessed as suppression of cell proliferation under hypoxic condition after 48 hrs relative to control; type: functional, cell-based; procedure, shortened: as §4
T47D [31] = assay: Cytotoxicity against human T47D cells assessed as suppression of cell proliferation under normoxic condition at 10 nM after 6 days relative to control; type: functional
MDA-MB-231 [32] = assay: Cytotoxicity against human MDA-MB-231 cells assessed as suppression of cell proliferation under normoxic condition at 100 nM after 6 days relative to control; type: functional

For `CCCCCCCCCCCC[C@@H](O)[C@H]1CC[C@H]([C@H]2CC[C@H]([C@H](O)CCC(O)CCCCCC(O)CC3=CC(C)OC3=O)O2)O1` (stereo not given in full), the Activity (PC-3 [1]) was less than 30%, the Activity (DU-145 [2]) was less than 30% and the inhibition (T47D [3]) was “inactive”. It also gave an IC50 [4] greater than 1000 nM, an IC50 [5] of 12 nM and an inhibition [6] of 50%. The inhibition at 0.1 µM (T47D [7]) was 80%, the inhibition at 0.1 µM (T47D [8]) was 62% and the inhibition (T47D [9]) was “Active”. The inhibition (HUVEC [10]) was “Active”, the inhibition (T47D [11]) was “inactive” and the Activity (HUVEC [12]) was “Non-toxic”. For the same compound, the inhibition (T47D [13]) was “Dose-dependent effect”, the inhibition (T47D [14]) was “inactive” and the inhibition (T47D [15]) was “Active”. For the same compound, the inhibition (T47D [16]) was “Dose-dependent effect”, the inhibition (T47D [17]) was “inactive” and the inhibition (T47D [18]) was “inactive”. For the same compound, the inhibition (T47D [19]) was “inactive”, the inhibition (T47D [20]) was “inactive” and the inhibition (T47D [21]) was “inactive”. The inhibition (T47D [22]) was “inactive”, the Activity (T47D [23]) was “inactive” and the Activity (T47D [24]) was “inactive”. The Activity (MDA-MB-231 [25]) was “inactive”, the Activity (MDA-MB-231 [26]) was “inactive” and the Activity (PC-3 [27]) was “inactive”. The Activity (PC-3 [28]) was “inactive”, the Activity (DU-145 [29]) was “inactive” and the Activity (DU-145 [30]) was “inactive”. The Activity (T47D [31]) was 50% and the Activity (MDA-MB-231 [32]) was less than 30%.
In the case of `C=C(C)[C@H]1Cc2c(ccc3c2O[C@@H]2COc4cc(OC)c(OC)cc4[C@@H]2C3=O)O1`, the inhibition (T47D [16]) is reported as “Dose-dependent effect”.
`CCCCCCCCCCCC[C@@H](O)[C@H]1CC[C@H]([C@H](O)CCCC[C@H](O)CCCCC[C@@H](O)CC2=CC(C)OC2=O)O1` (stereo in doubt; 2) was tested, and the inhibition (T47D [3]) was “inactive”, the inhibition [6] was 50% and the inhibition (T47D [9]) was “Active”. For the same compound, the inhibition (HUVEC [10]) was “Active”, the inhibition (T47D [11]) was “inactive” and the inhibition (T47D [13]) was “Dose-dependent effect”. For the same compound, the inhibition (T47D [14]) was “inactive”, the inhibition (T47D [15]) was “Active” and the inhibition (T47D [16]) was “Dose-dependent effect”. For the same compound, the Activity (T47D [23]) was “inactive”, the Activity (T47D [24]) was “inactive” and the Activity (MDA-MB-231 [25]) was “inactive”. For the same compound, the Activity (MDA-MB-231 [26]) was “inactive”, the Activity (PC-3 [27]) was “inactive” and the Activity (PC-3 [28]) was “inactive”. For the same compound, the Activity (DU-145 [29]) was “inactive” and the Activity (DU-145 [30]) was “inactive”.
Compound `CCCCCCCCCCCC[C@@H](O)[C@H]1CC[C@H]([C@H](O)CCCC[C@H](O)CCCCC[C@@H](O)CC2=CC(C)OC2=O)O1` (stereo in doubt; 2) [ANNONACIN] has an IC50 [4] greater than 1000 nM, an IC50 [5] of 13 nM and an inhibition at 0.1 µM (T47D [7]) of 72%. The inhibition at 0.1 µM (T47D [8]) was 64% and the Activity (HUVEC [12]) was “Non-toxic”.
With `CCCCCCCCCCCC[C@@H](O)[C@H]1CC[C@H]([C@H](O)CCCC[C@H](O)CCCCC[C@@H](O)CC2=CC(C)OC2=O)O1` (stereo in doubt; 3) the inhibition (T47D [3]) was “inactive”, the inhibition [6] was 50% and the Activity (T47D [23]) was “inactive”. The Activity (T47D [24]) was “inactive”, the Activity (MDA-MB-231 [25]) was “inactive” and the Activity (MDA-MB-231 [26]) was “inactive”. The Activity (PC-3 [27]) was “inactive”, the Activity (PC-3 [28]) was “inactive” and the Activity (DU-145 [29]) was “inactive”. The Activity (DU-145 [30]) was “inactive”.
`CCCCCCCCCCCC[C@@H](O)[C@H]1CC[C@H]([C@H](O)CCCC[C@H](O)CCCCC[C@@H](O)CC2=CC(C)OC2=O)O1` (stereo in doubt; 3) [ANNONACIN] was tested, and the Activity (PC-3 [1]) was less than 30%, the Activity (DU-145 [2]) was less than 30% and the IC50 [4] was greater than 1000 nM. The Activity (T47D [31]) was 50% and the Activity (MDA-MB-231 [32]) was less than 30%.
